Measurements published in ChEMBL document CHEMBL4513216, “Probing the Open Global Health Chemical Diversity Library for Multistage-Active Starting Points for Next-Generation Antimalarials” (ACS Infect Dis, 2020).

Test: Toxicity liver stage against HepG2, at 10uM
Assay type: cell-based
Set-up: test concentration 10 uM, cell line HepG2-A16-CD81EGFP
Details: human, HepG2-A16-CD81EGFP cells; read-out: INHIBITION
Outline: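 Uninfected HepG2-A16-CD81EGFP cells, 3 × 10^3 per well, 1536-well, plated on prespotted compound at 10 μM final, parasite-free screening media added to match infected plates; puromycin 10 μM positive, DMSO 0.5% negative; run in parallel with 48 h PbLuc assay at 37 °C, 5% CO2; viability by CellTiter-Glo luminescence, normalized to controls.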

Row | Structure (SMILES) | cytotoxicity at 10 µM [%]
1 | CC(C)(C)CN1CC(O)CN(C(=O)c2cccc(C(F)(F)F)c2)CC1=O (stereo not drawn) | 5.99
2 | CC[C@H](C)[C@H](NC(=O)c1ccc(-n2cnnn2)cc1)C(=O)OC | 9.09
3 | COc1ccc(-c2csc3c2c(N)nc(=O)n3CCCN(C)C)cc1 | -54
4 | Cc1cnc2n(c1=O)C(CC(=O)NCc1ccc(Cl)cc1)CS2 (stereo not drawn) | -5.55
5 | COC(=O)c1ccc(S(=O)(=O)NC2CNC(=O)C2)cc1 (stereo not drawn) | -7.27
6 | O=C(c1ccco1)N(CC(F)(F)F)C1CCOCC1 | -12.3
7 | Cn1cc(-c2nc(C3CCN(CC4CC4)CC3)cc3c2ncn3C)cn1 | -1.86
8 | O=C(c1cnccn1)N1CCn2cnc(COCC3CC3)c2C1 | 7.14
9 | CC(C)CCNc1c(C#N)c2c(c3nncn13)CN(C)CC2 | 9.26
10 | Cc1oc(-c2nc(C#N)c(NC(C)C)o2)cc1S(=O)(=O)N1CCCCC1 | 4.28
11 | C=C/C=c1\c(=C/C)oc2c(NCc3ccccc3)ncnc12 | 21.3
12 | Cc1cccc2c1cnn2CCCNC(=O)CCCC(=O)O | -11.1
13 | Cc1cc(C)n(-c2nc(C(=O)NCCN3CCC(C)CC3)cs2)n1 | 10.2
14 | Cc1nc(O)c2c(n1)CCN(Cc1cc(C)sc1C)CC2 | -9
15 | Cc1cc(C(F)(F)F)c2c(C3CCN(S(=O)(=O)N(C)C)CC3)noc2n1 | 3.63
16 | CC(C)(C)n1ncc(NCc2ccccc2)c(Cl)c1=O | 55.8
17 | CCCc1nn(Cc2csc(CC)n2)c(=O)o1 | -43.1
18 | Cn1cnc2c1CCN(c1ccnc(-c3ccccc3)n1)C2 | 7.51
19 | COCc1nc(-c2ccc(S(=O)(=O)N3CCCC3)cc2)cs1 | -49.8
20 | COCCN1CCC(CNc2nc3ccccc3o2)CC1 | -53.6
21 | CN1CCC(N(Cc2ccco2)S(=O)(=O)c2ccc(Br)cc2Cl)CC1 | -12.8
22 | COC(=O)NCC(=O)N1CCCC1c1nc(-c2ccccc2F)c[nH]1 (stereo not drawn) | 8.01
23 | CC(=O)N1CCc2ccccc2C1CC(=O)NCc1nnc(C)o1 (stereo not drawn) | 5.8

Row | Structure (SMILES) | cytotoxicity at 10 µM [%]
24 | Cc1ccc(C(C)NC(=O)N2CCCN(CC(F)F)CC2)s1 (stereo not drawn) | 3.44
25 | CC(=O)c1cccc(NC(=O)N(CC(F)F)C2CC2)c1 | 2.08
26 | CC1CN(c2ncnc3sccc23)CCN1c1nccs1 (stereo not drawn) | 32.1
27 | CSCC(=O)N1CCN(CC(O)C(C)(C)C)CC1 (stereo not drawn) | -5.66
28 | COc1cc2c(cc1CNCc1cccnc1OC)OC(C)C2 (stereo not drawn) | 3.67
29 | NC(=O)C(NCc1cccs1)c1ccccc1 (stereo not drawn) | -41.5
30 | Cc1occc1C(=O)NCC(=O)N(C)CCCOc1ccccc1 | -50.2
31 | Cc1ccc(C(C)(C)CNC(=O)NC(C)Cn2cncn2)cc1 (stereo not drawn) | 3.09
32 | CC(CNC(=O)CCCc1ccccn1)c1ccsc1 (stereo not drawn) | 7.42
33 | CCS(=O)(=O)N1Cc2ccccc2CC1C(=O)OCc1cc(C)no1 (stereo not drawn) | -13
34 | CCS(=O)(=O)Cc1nnnn1-c1ccccc1 | 2.7
35 | C=C(C)CN1CCCC1c1nc(Cc2ccc(F)cc2)no1 (stereo not drawn) | -4.9
36 | CCc1noc(CS(=O)(=O)Cc2ccccc2C)n1 | 16.8
37 | CCN(CCCNC(=O)c1ccc(C)[nH]c1=O)S(C)(=O)=O | -8.01
38 | Cc1ccc(C(CNCc2ncc[nH]2)N2CCOCC2)s1 (stereo not drawn) | 12
39 | Cc1nc2c(c(C)c1CC(=O)Nc1ccccc1F)c(=O)[nH]n2C | 0.177
40 | O=C(CCCn1cncn1)NC1(c2ccc(Cl)cc2)CCC1 | 6.66
41 | CC(C)c1ocnc1C(=O)NC1(c2cccc(F)c2)CCOCC1 | 6.81
42 | Cc1ccc(C(=O)N2CCCC(n3cncn3)C2)o1 (stereo not drawn) | 4.35
43 | CN(C)C(=O)c1cc(S(=O)(=O)N2CCCC2Cn2ccnc2)cn1C (stereo not drawn) | 12.2
44 | Cc1ccc(C(N)c2cccs2)cc1 (stereo not drawn) | -0.367
45 | COc1ncc(Cl)c(NCc2ccc([S+](C)[O-])cc2)n1 (stereo not drawn) | -4.18
46 | CCCNC(=O)CN1CCOC(CC)C1 (stereo not drawn) | 2.98

Row | Structure (SMILES) | cytotoxicity at 10 µM [%]
47 | CC(C)c1nsc(N2CCCOCC2)n1 | -7.86
48 | COc1cccc(CN(C)C(=O)c2ccc(NC(C)=O)s2)c1OC | 0.23
49 | CNC(=O)c1ccc(OC)c(NCc2ncc(-c3cccs3)o2)c1 | 14
50 | Fc1ccc(OCCNC2CCN(Cc3ccncc3)CC2)c(F)c1 | -11.1
51 | CC(CCN(C)C)NC(=O)N1CCSC(C)(C)C1 (stereo not drawn) | 5.4
52 | CSCCC(NC(=O)c1ccc2ccccc2n1)C(=O)N(C)C (stereo not drawn) | -12
53 | CC(C)(C)c1cnc(CN2CCC(NC(=O)NC3CCCCC3)CC2)o1 | -3.73
54 | Cc1nc(-c2ccccc2)sc1CSCCC(N)=O | -7.97
55 | O=C(COCc1ccccc1Cl)N1CCN(c2ccc(Br)cn2)CC1 | 46.6
56 | O=C(CC1CC1)N1CCC2(COCc3cnc(N4CCOCC4)nc32)C1 (stereo not drawn) | -82.1
57 | O=C(NC1CC1)N1C[C@H]2CN(Cc3cccc(F)c3)C(=O)[C@H]2C1 | -70.5
58 | CS(=O)(=O)N[C@H]1CN(C(=O)c2cscn2)[C@@H]2CCCO[C@H]12 | -84.6
59 | O=C1CC2(CCN(Cc3ccoc3)C2)CN1c1ccc2c(c1)OCO2 (stereo not drawn) | -6.72
60 | CCCOC(=O)N1CCn2nc(-c3nc4ccccc4n3C)cc2C1 | 10.6
61 | CC1CN(CC(=O)NCCc2ccncc2)Cc2ccccc2O1 (stereo not drawn) | -0.369
62 | CCC(=O)N1CCN(C(=O)Nc2ccc(Cl)cc2)[C@H]2CS(=O)(=O)C[C@H]21 | -43.9
63 | COc1cccc(-c2nc3c([nH]2)CCNC3)c1F | -44.7
64 | O=C1N(Cc2ccc(F)c(F)c2)CCCC1(O)CNCc1cccnc1 (stereo not drawn) | 0.598
65 | CCCc1cc(CNC2CCN(c3cc(C(C)C)nc(C)n3)CC2)on1 | -13.6
66 | COc1cccc(CN2CCCCC2CN2CCOCC2)c1F (stereo not drawn) | 2.64
67 | Cc1ccccc1OC1CCN(C(=O)c2c[nH]c(=O)[nH]c2=O)CC1 | 5.25
68 | CNc1ncc(CN(C)Cc2cc(O)c3cccc(Cl)c3n2)cn1 | 7.05
69 | COc1ccc2c(C)c(C(=O)NC3CCCOC3)oc2c1 (stereo not drawn) | -7.28

Row | Structure (SMILES) | cytotoxicity at 10 µM [%]
70 | COc1cc(F)ccc1-c1cnc(N)cn1 | -11.4
71 | COc1ccc(C(=O)NC2CC2)c(OC2CCN(CCCSC)CC2)c1 | -1.76
72 | Cc1cccc2c(CCNC(=O)[C@H](N)c3ccccc3)c[nH]c12 | -3.55
73 | CC(C)C1CN(C(=O)c2cn3cc(Cl)cnc3n2)CCCN1CC1CC1 (stereo not drawn) | 3.46
74 | CCC[C@H]1CN(CCS(C)(=O)=O)C[C@@H]1NC(=O)c1ccn(C)n1 | 5.83
75 | N#CC1(c2ccccc2)CCN(C(=O)C2CCCN(CC(N)=O)C2)CC1 (stereo not drawn) | -7.47
76 | COc1cccc2c(=O)n(C3CCCNC3)cnc12 (stereo not drawn) | -42.4
77 | CCc1ccc(C2CC(=O)Nc3cc(OC)c(NS(C)(=O)=O)cc32)o1 (stereo not drawn) | 3.25
78 | NC(=O)CN1CCC(C(=O)NCCn2cc(Cl)cn2)CC1 | -45.6
79 | Fc1cccnc1Oc1cc(F)c(CN2CCCC2)c(Cl)c1 | 3.3
80 | O=C(Nc1ccc2c(c1)OCO2)N1CCN(CCc2ccccc2)CC1 | -9.28
81 | CN(C)[C@H]1CCCCN(C(=O)c2cccc(-c3cccc(F)c3)c2)C1 | -6.3
82 | Cc1ccc(CN2CCN(C(=O)c3ccc(CO)cc3)C(C)C2=O)cc1 (stereo not drawn) | 6.42
83 | Cc1nc(C2CCN(C[C@H](C)CO)CC2)cc(N2CCOCC2)n1 | -9.3
84 | Cc1ncc(CNC2CC(=O)N(CCc3cccc(Cl)c3)C2)n1C (stereo not drawn) | -133
85 | O=c1[nH]c(NC2CCCC2)nc2nccc(-c3ccsc3)c12 | -12.1
86 | O=C(NCCN1CCOCC1)c1ccc(-c2ccc(F)cc2)nc1O | 2.25
87 | Cc1cc(C(F)(F)F)nn1CCCNC(=O)C1CCCO1 (stereo not drawn) | -6.5
88 | Cc1cc2n(n1)CC(CNCc1ccc(OCC3CC3)nc1)CN2 (stereo not drawn) | -8.42
89 | CCOC(=O)c1sc2ccsc2c1CNC(=O)CCOC | -16.7
90 | CCc1ccccc1OCC(=O)N1CCOCC1c1ncon1 (stereo not drawn) | -8.93
91 | CCOc1cc(C)nc(N2CCN(C(=O)C(C)NC(C)=O)CC2)n1 (stereo not drawn) | -4.41
92 | CN(C(=O)Cc1ccccc1Cl)C1CCN(c2ccccn2)CC1 | -7.48

Row | Structure (SMILES) | cytotoxicity at 10 µM [%]
93 | Cc1nc(NC(=O)CN2CCOC(Cn3cccn3)C2)sc1C (stereo not drawn) | -8.27
94 | CC(C)(C)c1nc(CN2CCCC2Cn2cccn2)no1 (stereo not drawn) | 0.222
95 | CCn1cnnc1CNC(=O)N1CCN(c2nc(C)c(C)s2)CC1 | -9.62
96 | CC(C)c1nc(C2CCCN2C(=O)c2nccnc2N)no1 (stereo not drawn) | -1.96
97 | CCc1noc(C(C)N2CCN(Cc3noc(C)n3)CC2)n1 (stereo not drawn) | -4.48
98 | CC(O)CN1CCN(C(=O)c2ccc3c(c2)COC3)CC1 (stereo not drawn) | -6.44
99 | Cc1cnn(CC2CCCN2CCc2nc3ccccc3c(=O)[nH]2)c1 (stereo not drawn) | -5.79
100 | O=C(NCC(F)F)c1cnc(C2CCCN2)cn1 (stereo not drawn) | 0.13
101 | CCCC(=O)N(CCCN1CCOCC1)c1nc2c(C)c(C)ccc2s1 | -12.6
102 | CN1CCC2(COCCN(Cc3ccc4c(c3)OCO4)C2)C1 (stereo not drawn) | -2.05
103 | Cc1cnc(N2CCC3(CCCN3C(=O)c3ccco3)CC2)nc1 | 6.71
104 | Cc1ccc2c(c1)CN(C(=O)C1CCCCC1)C(CN(C)C)CO2 (stereo not drawn) | 1.85
105 | CCc1c(C)[nH]c(C(C)(C)N)nc1=O | -11
106 | CCN1CCC2(CC1)CN(C(=O)c1cccnc1)c1ccc(Cl)cc12 | -111
107 | Cn1nc(COc2cccnc2)c2c1CCN(CC1CC1)C2 | -97.8
108 | O=C(NCc1cncc2c1CCN(C1CCOCC1)C2)c1ccco1 | -0.758
109 | CC(C)C(=O)NC1CC2(CCN(CC(=O)N(C)C)CC2)c2ccccc21 (stereo not drawn) | -103
110 | CC(C)n1nc(CN(C)C)c2c1CN(C(=O)CC1CC1)CC2 | -6.72
111 | Cc1noc(C)c1CN1CCC2(CCN(Cc3cccc(F)c3)CC2)C1 | -122
112 | COc1ncccc1CNC1CCc2c(ccc(=O)n2C)C1 (stereo not drawn) | -103
113 | CCc1ncc(C(=O)N2CC[C@H]3CC[C@@H](C2)N3C)cn1 | -7.09
